From ChEMBL document CHEMBL1138567, “Regioselective synthesis and antimicrobial screening of novel ketocarbazolodispiropyrrolidine derivatives” (2009) come the findings set out here.

Common to all, as to format: functional
Settings in all cases: read-out: IZ

The test system of test [1] is Salmonella enterica subsp. enterica serovar Typhi str. CT18. Briefly: Antimicrobial activity against Salmonella typhi at 50 ug/ml after 24 hrs by agar diffusion method. In outline: (§1)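 Agar well diffusion: about 9 ml nutrient agar in 9 cm Petri plates, seeded with the test organism. Wells cut with a cork borer and loaded with test compound at 25–100 per ml; tetracycline as control. Plates incubated 24 h at 37 °C. Read-out is the average diameter of the inhibition zone around each well, in mm.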
(A growth-free zone around the sample is the usual read-out of agar diffusion tests.)

Test [2] has as its system Proteus vulgaris. In words: Antimicrobial activity against Proteus vulgaris at 50 ug/ml after 24 hrs by agar diffusion method. In outline:
(§2)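 Agar well diffusion: petri plates (9 cm) with about 9 ml nutrient agar, seeded with the test organism. Wells cut with a cork borer and loaded with test compound at 25, 50, 75 or 100 per ml; tetracycline as control. Incubated 37 °C for 24 h; average inhibition-zone diameter around wells measured (mm).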

Test [3] relates to Proteus mirabilis. Briefly: Antimicrobial activity against Proteus mirabilis at 50 ug/ml after 24 hrs by agar diffusion method. Summed up:
as §2

The test system of test [4] is Proteus vulgaris. Briefly: Antimicrobial activity against Proteus vulgaris at 75 ug/ml after 24 hrs by agar diffusion method. In outline: as §2
Test [5] has as its system Proteus vulgaris. In words: Antimicrobial activity against Proteus vulgaris at 100 ug/ml after 24 hrs by agar diffusion method. Summed up:
as §2

Test [6] concerns Staphylococcus aureus. Briefly: Antimicrobial activity against Staphylococcus aureus at 50 ug/ml after 24 hrs by agar diffusion method. Summed up: as §2
Test [7] relates to Proteus vulgaris. Briefly: Antimicrobial activity against Proteus vulgaris at 25 ug/ml after 24 hrs by agar diffusion method. Summed up: as §2
In test [8] the test system is Salmonella enterica subsp. enterica serovar Typhi str. CT18. Briefly: Antimicrobial activity against Salmonella typhi at 100 ug/ml after 24 hrs by agar diffusion method. Summed up: as §1
Test [9] has as its system Proteus mirabilis. Briefly: Antimicrobial activity against Proteus mirabilis at 75 ug/ml after 24 hrs by agar diffusion method. Summed up:
as §2

Test [10] concerns Staphylococcus aureus. In words: Antimicrobial activity against Staphylococcus aureus at 75 ug/ml after 24 hrs by agar diffusion method. In outline:
as §2

In test [11] the test system is Proteus mirabilis. In words: Antimicrobial activity against Proteus mirabilis at 100 ug/ml after 24 hrs by agar diffusion method. In outline:
as §2

In test [12] the test system is Proteus mirabilis. In words: Antimicrobial activity against Proteus mirabilis at 25 ug/ml after 24 hrs by agar diffusion method. Summed up:
as §2

The test system of test [13] is Salmonella enterica subsp. enterica serovar Typhi str. CT18. In words: Antimicrobial activity against Salmonella typhi at 75 ug/ml after 24 hrs by agar diffusion method. Summed up:
as §1

Test [14] concerns Staphylococcus aureus. Briefly: Antimicrobial activity against Staphylococcus aureus at 100 ug/ml after 24 hrs by agar diffusion method. Summed up: as §2
Test [15] relates to Salmonella enterica subsp. enterica serovar Typhi str. CT18. In words: Antimicrobial activity against Salmonella typhi at 25 ug/ml after 24 hrs by agar diffusion method. In outline: as §1
Test [16] deals with Staphylococcus aureus. In words: Antimicrobial activity against Staphylococcus aureus at 25 ug/ml after 24 hrs by agar diffusion method. In outline:
as §2

For the compound `CN1C[C@@H](c2ccc(Br)cc2)[C@@]2(CCc3c([nH]c4ccccc34)C2=O)C12C(=O)c1ccccc1C2=O`, the zone of inhibition at 50 µg/mL in test [1] came to 9 mm; in the test with Proteus vulgaris [2], 13 mm; in the test with Proteus mirabilis [3] it was 11 mm; in the test on Staphylococcus aureus [6], 12 mm. The zone of inhibition at 75 µg/mL with Proteus vulgaris [4] was determined as 16 mm; with Proteus mirabilis [9], 14 mm; with Staphylococcus aureus [10], 19 mm; in test [13], 18 mm. For the same compound, the zone of inhibition at 100 µg/mL came out at 18 mm in the test with Proteus vulgaris [5], 19 mm in test [8], 16 mm in the test with Proteus mirabilis [11] and 21 mm in the test with Staphylococcus aureus [14]. In addition, the zone of inhibition at 25 µg/mL in the test with Proteus vulgaris [7] and with Proteus mirabilis [12] was 9 mm in each case.
Turning to `CN1C[C@@H](c2ccc(Cl)cc2)[C@@]2(CCc3c([nH]c4ccccc34)C2=O)C12C(=O)c1ccccc1C2=O`, the zone of inhibition at 50 µg/mL in test [1] stood at 13 mm; in the test on Proteus vulgaris [2], 14 mm; in the test on Proteus mirabilis [3], 9 mm; with Staphylococcus aureus [6] it was 11 mm. Besides, the zone of inhibition at 25 µg/mL (in [15]; with Staphylococcus aureus [16]) was 9 mm throughout. The zone of inhibition at 75 µg/mL was found to be 18 mm in the test with Proteus vulgaris [4], 14 mm with Proteus mirabilis [9], 16 mm with Staphylococcus aureus [10] and 16 mm in [13]. Further, the zone of inhibition at 100 µg/mL with Proteus vulgaris [5] is 24 mm; in [8] it was 19 mm; with Proteus mirabilis [11], 23 mm; with Staphylococcus aureus [14], 19 mm.
Regarding `CN1C[C@@H](c2ccc([N+](=O)[O-])cc2)[C@@]2(CCc3c([nH]c4ccccc34)C2=O)[C@]12C(=O)Nc1ccccc12`, the zone of inhibition at 50 µg/mL was determined as 16 mm in [1], 13 mm with Proteus vulgaris [2], 13 mm in the test on Proteus mirabilis [3] and 11 mm with Staphylococcus aureus [6]. Further, the zone of inhibition at 25 µg/mL was found to be 9 mm in test [15], 9 mm in the test with Proteus vulgaris [7] and 12 mm with Proteus mirabilis [12]. The zone of inhibition at 75 µg/mL in the test with Proteus vulgaris [4] was 18 mm; in the test on Proteus mirabilis [9], 16 mm; in the test on Staphylococcus aureus [10], 14 mm; in test [13] it was 18 mm. Further, the zone of inhibition at 100 µg/mL was 22 mm with Proteus vulgaris [5], 22 mm in test [8], 20 mm in the test with Proteus mirabilis [11] and 20 mm in the test on Staphylococcus aureus [14].
Turning to `Cc1ccc([C@@H]2CN(C)C3(C(=O)c4ccccc4C3=O)[C@]23CCc2c([nH]c4ccccc24)C3=O)cc1`, the zone of inhibition at 50 µg/mL in test [1] is 9 mm; in the test with Proteus mirabilis [3], 11 mm; with Staphylococcus aureus [6] it was 14 mm. Besides, the zone of inhibition at 75 µg/mL in the test with Proteus vulgaris [4] was determined as 9 mm; in the test on Proteus mirabilis [9], 14 mm; with Staphylococcus aureus [10] it was 18 mm; in [13], 14 mm. Moreover, the zone of inhibition at 100 µg/mL came out at 12 mm with Proteus vulgaris [5], 16 mm in test [8], 18 mm in the test with Proteus mirabilis [11] and 21 mm with Staphylococcus aureus [14]. Moreover, the zone of inhibition at 25 µg/mL with Staphylococcus aureus [16] and with Proteus mirabilis [12] was 9 mm in each case.
As to `CN1C[C@@H](c2ccc([N+](=O)[O-])cc2)[C@@]2(CCc3c([nH]c4ccccc34)C2=O)C12C(=O)c1ccccc1C2=O`, the zone of inhibition at 50 µg/mL in test [1] is 11 mm; in the test on Proteus vulgaris [2], 17 mm; in the test on Proteus mirabilis [3], 13 mm; with Staphylococcus aureus [6] it was 14 mm. Further, the zone of inhibition at 25 µg/mL amounted to 9 mm in test [15], 12 mm with Proteus vulgaris [7], 11 mm in the test with Staphylococcus aureus [16] and 9 mm with Proteus mirabilis [12]. Moreover, the zone of inhibition at 75 µg/mL in the test on Proteus vulgaris [4] amounted to 18 mm; with Proteus mirabilis [9], 18 mm; with Staphylococcus aureus [10] it was 18 mm; in test [13] it was 13 mm. Further, the zone of inhibition at 100 µg/mL with Proteus vulgaris [5] worked out at 18 mm; in test [8] it was 18 mm; in the test with Proteus mirabilis [11], 21 mm; with Staphylococcus aureus [14], 18 mm.
Take `Cc1ccc([C@@H]2CN(C)[C@@]3(C(=O)c4cccc5cccc3c45)[C@]23CCc2c([nH]c4ccccc24)C3=O)cc1`: the zone of inhibition at 50 µg/mL worked out at 15 mm in test [1], 14 mm in the test on Proteus vulgaris [2], 14 mm in the test with Proteus mirabilis [3] and 18 mm with Staphylococcus aureus [6]. In addition, the zone of inhibition at 25 µg/mL in test [15] is 12 mm; in the test with Proteus vulgaris [7], 11 mm; with Staphylococcus aureus [16], 14 mm; in the test on Proteus mirabilis [12] it was 11 mm. For the same compound, the zone of inhibition at 75 µg/mL in the test on Proteus vulgaris [4] came to 16 mm; in the test with Proteus mirabilis [9], 18 mm; in the test with Staphylococcus aureus [10] it was 23 mm; in test [13], 21 mm. Besides, the zone of inhibition at 100 µg/mL in the test with Proteus vulgaris [5] is 20 mm; in test [8] it was 29 mm; in the test on Proteus mirabilis [11], 21 mm; with Staphylococcus aureus [14], 27 mm.
As for `CN1C[C@@H](c2ccc(Br)cc2)[C@@]2(CCc3c([nH]c4ccccc34)C2=O)[C@]12C(=O)Nc1ccccc12`, the zone of inhibition at 50 µg/mL in [1] turned out to be 9 mm; with Proteus vulgaris [2] it was 14 mm; with Proteus mirabilis [3] it was 14 mm; in the test on Staphylococcus aureus [6], 15 mm. Moreover, the zone of inhibition at 75 µg/mL came out at 18 mm in the test on Proteus vulgaris [4], 16 mm in the test on Proteus mirabilis [9], 18 mm with Staphylococcus aureus [10] and 13 mm in [13]. For the same compound, the zone of inhibition at 100 µg/mL in the test with Proteus vulgaris [5] is 21 mm; in test [8] it was 16 mm; in the test with Proteus mirabilis [11] it was 18 mm; in the test with Staphylococcus aureus [14] it was 22 mm. The zone of inhibition at 25 µg/mL with Proteus vulgaris [7], with Staphylococcus aureus [16] and with Proteus mirabilis [12] was 11 mm each time.
Regarding `CN1C[C@@H](c2ccccc2)[C@@]2(CCc3c([nH]c4ccccc34)C2=O)C12C(=O)c1ccccc1C2=O`, the zone of inhibition at 50 µg/mL in test [1] stood at 13 mm; with Proteus vulgaris [2] it was 15 mm; with Proteus mirabilis [3], 9 mm; in the test with Staphylococcus aureus [6] it was 14 mm. The zone of inhibition at 25 µg/mL was 9 mm in [15] and 11 mm in the test on Proteus vulgaris [7]. Also, the zone of inhibition at 75 µg/mL in the test with Proteus vulgaris [4] was found to be 18 mm; in the test on Proteus mirabilis [9], 13 mm; in the test on Staphylococcus aureus [10], 16 mm; in test [13], 14 mm. The zone of inhibition at 100 µg/mL in the test on Proteus vulgaris [5] is 21 mm; in [8], 18 mm; in the test with Proteus mirabilis [11], 15 mm; in the test on Staphylococcus aureus [14] it was 20 mm.
For the compound `COc1ccc([C@@H]2CN(C)C3(C(=O)c4ccccc4C3=O)[C@]23CCc2c([nH]c4ccccc24)C3=O)cc1`, the zone of inhibition at 50 µg/mL was 11 mm in [1], 15 mm with Proteus vulgaris [2], 15 mm with Proteus mirabilis [3] and 13 mm with Staphylococcus aureus [6]. The zone of inhibition at 75 µg/mL was found to be 16 mm with Proteus vulgaris [4], 17 mm in the test on Proteus mirabilis [9], 15 mm in the test with Staphylococcus aureus [10] and 16 mm in test [13]. Besides, the zone of inhibition at 100 µg/mL with Proteus vulgaris [5] was found to be 21 mm; in [8], 21 mm; in the test on Proteus mirabilis [11] it was 20 mm; in the test on Staphylococcus aureus [14], 20 mm. In addition, the figures for the zone of inhibition at 25 µg/mL with Proteus vulgaris [7], with Staphylococcus aureus [16] and in the test on Proteus mirabilis [12] were 13 mm, 9 mm and 13 mm, respectively.
As to `CN1C[C@@H](c2ccccc2)[C@@]2(CCc3c([nH]c4ccccc34)C2=O)[C@]12C(=O)c1cccc3cccc2c13`, the zone of inhibition at 50 µg/mL in [1] is 14 mm; in the test with Proteus vulgaris [2], 14 mm; with Proteus mirabilis [3] it was 13 mm; in the test with Staphylococcus aureus [6] it was 19 mm. Moreover, the zone of inhibition at 25 µg/mL in [15] stood at 11 mm; with Staphylococcus aureus [16], 14 mm; in the test with Proteus mirabilis [12], 11 mm. The zone of inhibition at 75 µg/mL came out at 18 mm with Proteus vulgaris [4], 22 mm with Proteus mirabilis [9], 21 mm in the test on Staphylococcus aureus [10] and 20 mm in test [13]. Also, the zone of inhibition at 100 µg/mL in the test on Proteus vulgaris [5] was 21 mm; in test [8], 28 mm; in the test with Proteus mirabilis [11] it was 32 mm; with Staphylococcus aureus [14], 26 mm.
